# Reference: ChEMBL document CHEMBL4043223, “Structure-activity relationship study of small molecule inhibitors of the DEPTOR-mTOR interaction” (Bioorg Med Chem Lett, 2017)
# The source made the active and inactive calls. The rule behind the calls is not given here.
# Legend:
# RPMI-8226 [1] = test: Cytotoxicity against human RPMI8226 cells after 48 hrs by MTT assay; type: functional, cell-based; details: RPMI-8226, 48 h
# Procedure, shortened: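 MTT in RPMI-8226 cells: 1–2 × 10^4 cells per well in complete medium, exposed 48 h to a range of compound concentrations. MTT reduction to formazan read at 570 nm. Quadruplicate wells per group; OD given as % of DMSO-only control set at 100%. IC50 taken from the concentration series.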
# MM1.S = test: Cytotoxicity against human MM1S cells after 48 hrs by MTT assay; type: functional, cell-based
# Procedure, shortened: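 MM1.S myeloma cells (DEPTOR-over-expressing) in 48 h MTT: 1–2 × 10^4 cells per well, graded compound concentrations, formazan at 570 nm. Quadruplicate wells; survival as % of DMSO control; IC50 derived from the concentration range.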
# RPMI-8226 [2] = test: Induction of apoptosis in human RPMI8226 cells assessed as caspase3 activation at 0.12 to 2 uM after 48 hrs by cytofix/cytoperm staining based flow cytometry; type: functional, cell-based
# Procedure, shortened: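 Caspase-3 flow cytometry 48 h after drug exposure of 8226 cells. 10^6 cells washed in PBS, fixed and permeabilized in cytofix/cytoperm, stained 30 min with PE-conjugated anti-active-caspase-3 (1:5 dilution). % apoptosis = drug-treated minus DMSO-control positives; mean ± SD, n = 4.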
# PBL = test: Cytotoxicity against PBL (unknown origin) after 48 hrs by MTT assay; type: cell-based
# Procedure, shortened: (§1)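 Normal peripheral blood lymphocytes tested head-to-head with 8226 myeloma cells in 48 h MTT assays. […] Therapeutic index = IC50(PBL)/IC50(8226).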
# [3] = Therapeutic index, ratio of IC50 for PBL (unknown origin) to IC50 for human RPMI8226 cells; procedure, shortened: as §1
# [4] = molecular target: DEP domain-containing mTOR-interacting protein (Homo sapiens) (UniProt Q8TB45); test: Inhibition of mTOR binding to DEPTOR in human RPMI8226 cells at 1 uM treated 6 hrs followed by DEPTOR immunoprecipitation by immunoblotting analysis; type: cell-based
# Sequence of DEP domain-containing mTOR-interacting protein (Homo sapiens) (Q8TB45 whole entry, the tested form may be a part): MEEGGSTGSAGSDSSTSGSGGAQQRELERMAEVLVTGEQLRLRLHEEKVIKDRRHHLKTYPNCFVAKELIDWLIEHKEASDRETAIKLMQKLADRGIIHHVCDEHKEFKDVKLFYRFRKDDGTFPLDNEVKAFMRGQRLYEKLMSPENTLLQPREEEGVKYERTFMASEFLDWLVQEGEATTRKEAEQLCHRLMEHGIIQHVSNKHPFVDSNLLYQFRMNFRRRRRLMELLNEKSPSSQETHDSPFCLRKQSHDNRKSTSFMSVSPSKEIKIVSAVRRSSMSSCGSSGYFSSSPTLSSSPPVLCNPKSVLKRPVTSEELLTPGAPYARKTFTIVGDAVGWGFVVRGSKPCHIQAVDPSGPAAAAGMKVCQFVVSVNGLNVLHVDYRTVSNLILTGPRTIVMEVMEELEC
# Procedure, shortened: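 RPMI8226 myeloma cells exposed to compound or DMSO for 6 h; DEPTOR immunoprecipitated from cell extracts, and precipitates immunoblotted for DEPTOR and co-precipitated mTOR. Proteins resolved by 12.5% SDS-PAGE, transferred to PVDF and detected with specific antibodies.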
# [5] = molecular target: DEP domain-containing mTOR-interacting protein (Homo sapiens) (UniProt Q8TB45); test: Inhibition of mTOR binding to DEPTOR in human RPMI8226 cells at 0.5 uM treated 6 hrs followed by DEPTOR immunoprecipitation by immunoblotting analysis; type: cell-based
# Procedure, shortened: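 Co-immunoprecipitation: 8226 cells treated 6 h with DMSO or 0.5 µM compound. DEPTOR immunoprecipitated; precipitates immunoblotted for DEPTOR and bound mTOR.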
# [6] = molecular target: DEP domain-containing mTOR-interacting protein (Homo sapiens) (UniProt Q8TB45); test: Inhibition of mTOR binding to DEPTOR in human RPMI8226 cells assessed as increase in mTORC1-associated p70 phosphorylation at 1 uM after 6 hrs by Western blot analysis; type: cell-based
# Procedure, shortened: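 8226 cells exposed 6 h to compound, DMSO in untreated controls. Lysates run on 12.5% SDS-PAGE, transferred to PVDF, probed for phospho- and total p70. Densitometric phospho/total ratio expressed as fold versus parent compound B set at 1; mean ± SD, n = 4.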
# [7] = molecular target: DEP domain-containing mTOR-interacting protein (Homo sapiens) (UniProt Q8TB45); test: Inhibition of DEPTOR in human RPMI8226 cells assessed as upregulation of mTORC1-dependant p21 expression at 0.5 to 2 uM after 6 hrs by Western blot analysis; type: cell-based
# [8] = molecular target: DEP domain-containing mTOR-interacting protein (Homo sapiens) (UniProt Q8TB45); test: Inhibition of mTOR binding to DEPTOR in human RPMI8226 cells assessed as increase in mTORC1-associated p70 phosphorylation at […] after 6 hrs by Western blot analysis; type: cell-based
# RPMI-8226 [9] = test: Cytotoxicity against RAPTOR knockdown human RPMI8226 cells at 0.12 to 1 uM after 48 hrs by MTT assay; type: functional, cell-based
# Procedure, shortened: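 8226 cells infected with lentivirus carrying shRAPTOR or control shSCRAMBLE, knockdown confirmed by immunoblot. Cells then incubated with increasing compound concentrations; MTT read-out after 48 h, formazan at 570 nm, as % of DMSO control.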
# [10] = molecular target: DEP domain-containing mTOR-interacting protein (Homo sapiens) (UniProt Q8TB45); test: Inhibition of mTOR binding to DEPTOR in human RPMI8226 cells assessed as increase in mTORC2-associated AKT phosphorylation at S473 residue by Western blot analysis; type: cell-based
# RPMI-8226 [11] = test: Cytotoxicity against human RPMI8226 cells after 48 hrs in presence of mTOR inhibitor pp242 by MTT assay; type: functional, cell-based
# RPMI-8226 [12] = test: Induction of apoptosis in human RPMI8226 cells assessed as caspase3 activation in presence of mTOR inhibitor pp242 by cytofix/cytoperm staining based flow cytometry; type: functional, cell-based
# [13] = molecular target: DEP domain-containing mTOR-interacting protein (Homo sapiens) (UniProt Q8TB45); test: Inhibition of mTOR binding to DEPTOR in human RPMI8226 cells assessed as increase in mTORC1-associated 4E-BP1 phosphorylation by Western blot analysis; type: cell-based
# [14] = molecular target: DEP domain-containing mTOR-interacting protein (Homo sapiens) (UniProt Q8TB45); test: Inhibition of mTOR binding to DEPTOR in human RPMI8226 cells assessed as increase in mTORC1-associated S6 phosphorylation by Western blot analysis; type: cell-based
# [15] = molecular target: DEP domain-containing mTOR-interacting protein (Homo sapiens) (UniProt Q8TB45); test: Inhibition of mTOR binding to DEPTOR in human RPMI8226 cells assessed as increase in mTORC2-associated SGK phosphorylation by Western blot analysis; type: cell-based
# [16] = molecular target: DEP domain-containing mTOR-interacting protein (Homo sapiens) (UniProt Q8TB45); test: Inhibition of mTOR binding to DEPTOR in human RPMI8226 cells assessed as decrease in AKT phosphorylation at […] residue by Western blot analysis; type: cell-based
# Mus musculus [17] = test: Toxicity in mouse xenografted with human RPMI8226 cells assessed as effect on RBC level at 20 mg/kg, ip administered daily for 3 days measured post last dose; type: organism-based; details: in vivo, 72 h
# Procedure, shortened: (§2)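 Immunodeficient mice inoculated subcutaneously with 8226 myeloma cells. Once tumors reached 500 mm3, daily treatment at 20 mg/kg was started.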
# Mus musculus [18] = test: Toxicity in mouse xenografted with human RPMI8226 cells assessed as effect on WBC level at 20 mg/kg, ip administered daily for 3 days measured post last dose; type: organism-based; details: in vivo, 72 h; procedure, shortened: as §2
# Mus musculus [19] = test: Toxicity in mouse xenografted with human RPMI8226 cells assessed as effect on platelet level at 20 mg/kg, ip administered daily for 3 days measured post last dose; type: organism-based; details: in vivo, 72 h; procedure, shortened: as §2
# RPMI-8226 [20] = test: Anti-tumor activity against human RPMI8226 cells xenografted in mouse assessed as reduction in tumor growth at 20 mg/kg, ip administered daily for 3 days measured post last dose; type: functional, organism-based; procedure, shortened: as §2
# Homo sapiens = organism: Homo sapiens; test: Activation of mTORC1 in DEPTOR knockdown human RPMI8226 cells assessed as increase in p70 phosphorylation
# Procedure, shortened: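 DEPTOR silenced in 8226 cells by shRNA lentivirus, with shScramble-transfected cells as control. Cells drug-treated, then p70 phosphorylation assessed by immunoblot.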
structure (smiles),measurement,setting,value
ClC1=C(Cl)C(Cl)=C(Cl)C1=NNc1ccccc1,IC50,RPMI-8226 [1],600 to 700 nM
same,IC50,MM1.S,2000 nM
ClC1=C(Cl)C(Cl)=C(Cl)C1=NNC1CCCCC1,IC50,RPMI-8226 [1],3000 to 5000 nM
same,IC50,MM1.S,> 3000 nM
Fc1cccc(NN=C2C(Cl)=C(Cl)C(Cl)=C2Cl)c1,IC50,RPMI-8226 [1],500 to 600 nM
same,IC50,MM1.S,1500 nM
Cc1cccc(NN=C2C(Cl)=C(Cl)C(Cl)=C2Cl)c1,IC50,RPMI-8226 [1],2000 nM
same,IC50,MM1.S,> 3000 nM
ClC1=C(Cl)C(Cl)=C(Cl)C1=NNc1cc(Cl)cc(Cl)c1,IC50,RPMI-8226 [1],800 nM
same,IC50,MM1.S,2000 nM
NN=c1c2ccccc2oc2ccccc12,IC50,RPMI-8226 [1],> 5000 nM
same,IC50,MM1.S,> 5000 nM
NN=C1C(Cl)=C(Cl)C(Cl)=C1Cl,IC50,RPMI-8226 [1],1300 to 1500 nM
same,IC50,MM1.S,3000 nM
same,Activity,RPMI-8226 [2],Active
same,IC50,PBL,20000 nM
same,Ratio IC50,[3],14.3
same,inhibition,[4],Active
same,inhibition,[5],inactive
same,inhibition,[6],Active
O=C(c1ccc(F)cc1)N(N=C1C(Cl)=C(Cl)C(Cl)=C1Cl)C(=O)c1ccc(F)cc1,inhibition,[7],Active
same,IC50,RPMI-8226 [1],200 to 250 nM
same,IC50,MM1.S,300 nM
same,inhibition,[8],Active
same,Activity,RPMI-8226 [2],Active
same,IC50,PBL,2000 nM
same,Ratio IC50,[3],10
same,inhibition,[6],Active
CC(C)(C)OC(=O)NN=C1c2ccccc2-c2ccccc21,IC50,RPMI-8226 [1],> 5000 nM
same,IC50,MM1.S,> 5000 nM
COC1(OC)C(Cl)=C(Cl)C(Cl)=C1Cl,IC50,RPMI-8226 [1],> 5000 nM
CC(C)(C)NN=C1C(Cl)=C(Cl)C(Cl)=C1Cl,IC50,RPMI-8226 [1],3000 to 5000 nM
same,IC50,MM1.S,> 3000 nM
CN(C)N=C1C(Cl)=C(Cl)C(Cl)=C1Cl,IC50,RPMI-8226 [1],1300 to 3000 nM
same,IC50,MM1.S,> 3000 nM
Fc1ccc(NN=C2C(Cl)=C(Cl)C(Cl)=C2Cl)cc1,IC50,RPMI-8226 [1],600 to 700 nM
same,IC50,MM1.S,1300 nM
same,inhibition,[8],Active
same,Activity,RPMI-8226 [2],Active
same,IC50,PBL,20000 nM
same,Ratio IC50,[3],33
same,inhibition,[5],Active
same,Activity,RPMI-8226 [9],inactive
same,inhibition,[6],Active
FC(F)(F)c1cccc(NN=C2C(Cl)=C(Cl)C(Cl)=C2Cl)c1,inhibition,[10],Active
same,inhibition,[7],Active
same,IC50,RPMI-8226 [1],110 to 170 nM
same,IC50,MM1.S,1000 nM
same,inhibition,[8],Active
same,Activity,RPMI-8226 [2],Active
same,IC50,PBL,15000 nM
same,Ratio IC50,[3],136
same,inhibition,[5],Active
same,Activity,RPMI-8226 [9],inactive
same,Activity,RPMI-8226 [11],inactive
same,Activity,RPMI-8226 [12],inactive
same,inhibition,[13],Active
same,inhibition,[14],Active
same,inhibition,[15],Active
same,inhibition,[16],Active
same,Activity,Mus musculus [17],Non-Toxic
same,Activity,Mus musculus [18],Non-Toxic
same,Activity,Mus musculus [19],Non-Toxic
same,Activity,RPMI-8226 [20],Active
same,Activity,Homo sapiens,inactive
same,inhibition,[6],Active
